From paper PMC12679602 (RSC Advances, 2025)
Values joined by “and” are separate entries in the source; they are usually repeats but may differ in a detail not shown here. Equal values may be shown once.

Assays:
[1] = tested on: Staphylococcus aureus TISTR746; assay: Disc diffusion, S. aureus; assay type: cell-based; conditions: for Inhibition zone ± SD, S. aureus: 1 mg per disc, 6 mm disc, 37 °C, 18–24 h
Procedure, shortened: (§1)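 Test compounds were dissolved in DMSO, and 1 mg was loaded onto sterile 6 mm paper discs. Nutrient agar plates were inoculated with bacterial suspension adjusted to 0.5 McFarland. Each plate held four zones: DMSO negative control, ciprofloxacin positive control (5 µg per disc), the free bile acid and its salts. Plates were incubated at 37 °C for 18–24 h. Inhibition zones were read in mm, in triplicate.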

[2] = tested on: Pseudomonas aeruginosa TISTR357; assay: Disc diffusion, P. aeruginosa; assay type: cell-based; conditions: for Inhibition zone ± SD, P. aeruginosa: 1 mg per disc, 6 mm disc, 37 °C, 18–24 h
Procedure, shortened: as §1

[3] = tested on: Enterococcus faecalis TISTR927; assay: Disc diffusion, E. faecalis; assay type: cell-based; conditions: for Inhibition zone ± SD, E. faecalis: 1 mg per disc, 6 mm disc, 37 °C, 18–24 h
Procedure, shortened: as §1

S. typhi = assay: Disc diffusion, S. typhi; assay type: cell-based, Salmonella enterica serovar Typhimurium TISTR1470; conditions: for Inhibition zone ± SD, S. typhi: 1 mg per disc, 6 mm disc, 37 °C, 18–24 h
Procedure, shortened: as §1

[4] = tested on: Staphylococcus epidermidis TISTR2172; assay: Disc diffusion, S. epidermidis; assay type: cell-based; conditions: for Inhibition zone ± SD, S. epidermidis: 1 mg per disc, 6 mm disc, 37 °C, 18–24 h
Procedure, shortened: as §1

[5] = tested on: Candida albicans TISTR5554; assay: Disc diffusion, C. albicans; assay type: cell-based; conditions: for Inhibition zone ± SD, C. albicans: 1 mg per disc, 6 mm disc, 37 °C, 18–24 h
Procedure, shortened: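 Disc diffusion against the yeast. Test compound was in DMSO at 1 mg per 6 mm sterile paper disc, on nutrient agar inoculated with suspension standardized to 0.5 McFarland. Each plate carried a DMSO negative control, amphotericin B positive control (10 µg per disc), the free bile acid and its salts. Incubation was 37 °C for 18–24 h. Zone of inhibition was measured in mm, in triplicate.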

[6] = tested on: Escherichia coli TISTR117; assay: Disc diffusion, E. coli; assay type: cell-based; conditions: for Inhibition zone ± SD, E. coli: 1 mg per disc, 6 mm disc, 37 °C, 18–24 h
Procedure, shortened: as §1

S. flexneri ATCC 9199 = assay: Disc diffusion, S. flexneri; assay type: cell-based, Shigella flexneri; conditions: for Inhibition zone ± SD, S. flexneri: 1 mg per disc, 6 mm disc, 37 °C, 18–24 h
Procedure, shortened: as §1

Bacillus cereus TISTR035 = assay: Disc diffusion, B. cereus; assay type: cell-based; conditions: for Inhibition zone ± SD, B. cereus: 1 mg per disc, 6 mm disc, 37 °C, 18–24 h
Procedure, shortened: as §1

[7] = tested on: B. cereus, S. aureus, S. epidermidis, E. faecalis, and E. coli; assay: Disc diffusion, range over strains as summarised in text; assay type: cell-based; conditions: for inhibition zones, range over strains: B. cereus, S. aureus, S. epidermidis, E. faecalis, E. coli, 1 mg per disc
Procedure, shortened: as §1

in vitro = conditions: human
[8] = Staphylococcus aureus, TISTR746, read-out: Inhibition zone ± SD, S. aureus
[9] = Enterococcus faecalis, TISTR927, read-out: Inhibition zone ± SD, E. faecalis
[10] = Staphylococcus epidermidis, TISTR2172, read-out: Inhibition zone ± SD, S. epidermidis
[11] = Escherichia coli, TISTR117, read-out: Inhibition zone ± SD, E. coli
[12] = Bacillus cereus, TISTR035, read-out: Inhibition zone ± SD, B. cereus

| SMILES | Inhibition zone ± SD, S. aureus [1] | Inhibition zone ± SD, P. aeruginosa [2] | Inhibition zone ± SD, E. faecalis [3] | Inhibition zone ± SD, S. typhi (S. typhi) | Inhibition zone ± SD, S. epidermidis [4] | Inhibition zone ± SD, C. albicans [5] | Inhibition zone ± SD, E. coli [6] | Inhibition zone ± SD, S. flexneri (S. flexneri ATCC 9199) | Inhibition zone ± SD, B. cereus (Bacillus cereus TISTR035) | also measured |
| --- | --- | --- | --- | --- | --- | --- | --- | --- | --- | --- |
| C[C@H](CCC(=O)O)[C@H]1CC[C@H]2[C@@H]3[C@H](O)C[C@@H]4C[C@H](O)CC[C@]4(C)[C@H]3CC[C@]12C [CDCA (13), chenodeoxycholic acid] | 9.4 ± 0.8 mm | Inactive | 8.4 ± 1.1 mm | Inactive | 11.8 ± 0.4 mm | Inactive | 7.6 ± 0.6 mm | Inactive | 13.5 ± 0.4 mm | zone of inhibition at 1000 µg/disc [1, 8]: 9.4 mm; zone of inhibition at 1000 µg/disc [3, 9]: 8.4 mm; zone of inhibition at 1000 µg/disc [4, 10]: 11.8 mm; zone of inhibition at 1000 µg/disc [6, 11]: 7.6 mm; zone of inhibition at 1000 µg/disc (Bacillus cereus TISTR035; [12]): 13.5 mm |
| C[C@H](CCC(=O)O)[C@H]1CC[C@H]2[C@@H]3CC[C@@H]4C[C@H](O)CC[C@]4(C)[C@H]3C[C@H](O)[C@]12C [DCA (5), deoxycholic acid] | 11.7 ± 1.6 mm | Inactive | 10.6 ± 0.4 mm | Inactive | 13.5 ± 0.7 mm | Inactive | 10.9 ± 1.6 mm | Inactive | 14.4 ± 1.5 mm | zone of inhibition at 1000 µg/disc [3, 9]: 10.6 mm; zone of inhibition at 1000 µg/disc [4, 10]: 13.5 mm; inhibition zones, range over strains [7]: 10.6–14.4 mm |
| CCO [Ethanol, ethanol, reference compound] |  |  |  |  |  |  |  |  |  | CC50 (A549-hACE2 cells): >70% v/v |
| C[C@H](CCC(=O)O)[C@H]1CC[C@H]2[C@@H]3CC[C@@H]4C[C@H](O)CC[C@]4(C)[C@H]3CC[C@]12C [LCA (1), lithocholic acid] |  | Inactive |  | Inactive |  | Inactive |  | Inactive |  | cytotoxicity (A549-hACE2 cells): did not show cytotoxicity; CC50 (in vitro): > 50 µg/mL |
| C[C@H](CCC(=O)O)[C@H]1CC[C@H]2[C@@H]3[C@@H](O)C[C@@H]4C[C@H](O)CC[C@]4(C)[C@H]3CC[C@]12C [UDCA (9), ursodeoxycholic acid] | 7.8 ± 0.8 mm | Inactive |  | Inactive | 9.6 ± 0.4 mm | Inactive | 7.4 ± 0.4 mm | Inactive | 8.7 ± 0.3 mm |  |
| C[C@H](CCC(=O)[O-])[C@H]1CC[C@H]2[C@@H]3[C@H](O)C[C@@H]4C[C@H](O)CC[C@]4(C)[C@H]3CC[C@]12C.C[N+](C)(C)CCO [[CDCA][Z] (16)] | 13.8 mm and 13.8 ± 1.3 mm | Inactive | 12.2 mm and 12.2 ± 2.6 mm | Inactive | 17.1 mm and 17.1 ± 0.5 mm | Inactive | 10.4 mm and 10.4 ± 1.2 mm | Inactive | 16.4 mm and 16.4 ± 0.7 mm |  |
| C[C@H](CCC(=O)[O-])[C@H]1CC[C@H]2[C@@H]3CC[C@@H]4C[C@H](O)CC[C@]4(C)[C@H]3C[C@H](O)[C@]12C.C[N+](C)(C)CCO [[DCA][Z] (8)] | 15.4 ± 2.0 mm | Inactive | 15.0 mm and 15.0 ± 1.3 mm | Inactive | 19.1 mm and 19.1 ± 0.2 mm | Inactive | 13.0 ± 1.9 mm | Inactive | 18.1 ± 1.7 mm | inhibition zones, range over strains [7]: 13.0–19.1 mm; improvement in antibacterial activity compared to its bile acid DCA (5) ([7]; S. epidermidis and E. faecalis inhibition zones): 41.4–41.5% |
| C[C@H](CCC(=O)[O-])[C@H]1CC[C@H]2[C@@H]3CC[C@@H]4C[C@H](O)CC[C@]4(C)[C@H]3CC[C@]12C.C[N+](C)(C)CCO [[LCA][Z] (4)] |  | Inactive |  | Inactive |  | Inactive |  | Inactive | 7.8 mm and 7.8 ± 1.2 mm | CC50 (A549-hACE2 cells): >50 µg/mL; cytotoxicity (A549-hACE2 cells): did not exhibit cytotoxicity |
| CC(CCC(=O)[O-])C1CCC2C3C(O)CC4CC(O)CCC4(C)C3CCC12C.C[N+](C)(C)CCO (stereo not shown) [[UDCA][Z] (12)] | 10.3 ± 1.7 mm | Inactive |  | Inactive | 13.0 ± 0.5 mm | Inactive | 10.1 ± 1.1 mm | Inactive | 12.5 ± 0.5 mm |  |
| C[C@@H]1[C@H](O)[C@@H](C)/C=C/C=C/C=C/C=C/C=C/C=C/C=C/[C@H](O[C@@H]2O[C@H](C)[C@@H](O)[C@H](N)[C@@H]2O)C[C@@H]2O[C@](O)(C[C@@H](O)C[C@@H](O)[C@H](O)CC[C@@H](O)C[C@@H](O)CC(=O)O[C@H]1C)C[C@H](O)[C@H]2C(=O)O [amphotericin B, reference compound] |  |  |  |  |  |  |  |  |  | zone of inhibition at 10 µg/disc ([5]; Candida albicans, TISTR5554, read-out: Inhibition zone ± SD, C. albicans): 21.8 ± 1.3 mm |
| O=C(O)c1cn(C2CC2)c2cc(N3CCNCC3)c(F)cc2c1=O [ciprofloxacin, reference compound] |  |  |  |  |  |  |  |  |  | zone of inhibition at 5 µg/disc [1, 8]: 31 ± 1.5 mm; zone of inhibition at 5 µg/disc ([2]; Pseudomonas aeruginosa, TISTR357, read-out: Inhibition zone ± SD, P. aeruginosa): 31.2 ± 1.1 mm; zone of inhibition at 5 µg/disc [3, 9]: 24.1 ± 1 mm; zone of inhibition at 5 µg/disc (S. typhi; Salmonella enterica, TYPHI, read-out: Inhibition zone ± SD, S. typhi): 39.3 ± 2.6 mm; zone of inhibition at 5 µg/disc [4, 10]: 36.4 ± 0.4 mm; zone of inhibition at 5 µg/disc [6, 11]: 38.5 ± 2.1 mm; zone of inhibition at 5 µg/disc (S. flexneri ATCC 9199; Shigella flexneri, ATCC9199, read-out: Inhibition zone ± SD, S. flexneri): 42.1 ± 0.7 mm; zone of inhibition at 5 µg/disc (Bacillus cereus TISTR035; [12]): 33.2 ± 1.6 mm |
